Source: article PMC3475218 (Theranostics, 2012)
Where “and” joins values, the source holds several entries; their conditions need not be identical. Equal values may be shown once.

Key:
neuropilin-1 (NRP-1) = details: receptor expressed in angiogenic vasculature; ref [19], [20], [22]; cited from earlier work
MDA-MB-231 cells [1] = assay: Photodynamic activity; type: cell-based, human; details: for DL50 (50% cell growth inhibitory light dose): 652 nm, 24 h incubation, MTT 24 h post-irradiation, six replicates
[2] = Zeta potential measurement; type: physicochemical; details: ultrapure water, pH ~ 7.0, 5 mM gadolinium, 20°C, Zetasizer Nano ZS
Outline: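 Nanoparticles were suspended in ultrapure water at pH ~7.0 and 5 mM Gd and measured by electrophoretic light scattering (532 nm laser). Readings were taken 2.00 mm from the cell wall with an automatic attenuator at 20°C. Each sample ran 15 runs of 10 s, repeated three times.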

MDA-MB-231 cells [3] = assay: Photo-induced cytotoxicity, real-time impedance-based cell analysis; design: species or system human; details: first 24 h post-exposure, before light irradiation; mean of six replicates
Outline: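 MDA-MB-231 cells were cultured in RPMI with 9% heat-inactivated FBS, penicillin/streptomycin and 2 mM L-glutamine at 37°C, 5% CO2. Cells were seeded at 10^4 per well on electrode plates, and impedance was read every 15 min. At 24 h, test nanoparticles were added at final photosensitizer concentrations of 0.05–10.00 µM, or Gd-matched control nanoparticles at 2.9–585.0 µM. Cells were kept in darkness for 24 h before washing, with six replicates. Cell index was calculated as background-subtracted impedance.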

[4] = test system: recombinant chimeric neuropilin-1 (NRP-1) protein; assay: Competitive binding to recombinant NRP-1 protein; details: 5 ng/mL biotinylated VEGF165, 2 µg/mL heparin, 2 h room temperature; n=3
Outline: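 Plates coated overnight at room temperature with recombinant chimeric NRP-1 (2 µg/mL in PBS), washed with PBS/0.05% Tween 20, and blocked with PBS/0.5% BSA for 1 h at 37°C. Biotinylated VEGF165 (5 ng/mL, with 2 µg/mL heparin) was added with increasing test nanoparticle concentrations, Gd-matched control nanoparticles, or excess unlabelled VEGF165 (0.5 µg/mL). Streptavidin-HRP colorimetric read-out at 450 nm was expressed relative to the no-competitor control, in triplicate.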

[5] = UV/Vis absorption and fluorescence spectra; type: physicochemical; details: from UV/Vis calibration curve of free TPC
Outline: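 Absorption spectra were recorded by UV-visible spectrophotometry on ethanol suspensions of nanoparticles and free photosensitizer. Fluorescence spectra were acquired on a spectrofluorimeter with xenon lamp excitation and a thermostatted cell compartment at 25°C.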

[6] = test system: orthotopic U87 human glioblastoma (tumor tissue) in nude rats; assay: In vivo tumor MRI contrast enhancement kinetics; design: species or system rat; details: i.v., 25 µmol of Gd / 250 g
Outline: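 Male athymic nude rats (rnu/rnu) received 5.10^5 U87 cells in 5 μL HBSS stereotactically into the right striatum (0.5 mm anterior, 2.7 mm lateral to bregma) under i.p. ketamine/xylazine. About 20 days later, nanoparticles were given intravenously in 500 µL, diluted in 9‰ NaCl from an iso-osmolar 100 mM Gd stock at pH ~7.4. Tumor MRI signal was normalized to pre-injection and contralateral tissue, and its decline from peak was followed.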

| Substance | NRP-1 targeting (qualitative) (neuropilin-1 (NRP-1)) | DL50 (50% cell growth inhibitory light dose) (MDA-MB-231 cells [1]; 0.1 µM TPC) | DL50 (50% cell growth inhibitory light dose) (MDA-MB-231 cells [1]; 1.0 µM TPC) | Photocytotoxic effectiveness, 1.0 µM vs 0.1 µM TPC (MDA-MB-231 cells [1]; ratio of DL50 at 0.1 and 1.0 µM) [times] | Zeta potential [2] [mV] | Cell index before irradiation (MDA-MB-231 cells [3]) | Binding to NRP-1 (qualitative) [4] | TPC molecules per nanoparticle [5] | Rate of decrease of tumor MRI contrast ([6]; decrease from maximum peak) | Half-life in tumor tissue (T1/2) ([6]; semi-logarithmic presentation of MRI contrast enhancement decrease) [h] |
| --- | --- | --- | --- | --- | --- | --- | --- | --- | --- | --- |
| H-ATWLPPR-OH [ATWLPPR] | selectively target NRP-1 receptor |  |  |  |  |  |  |  |  |  |
| H-ATWLPPR-OH [NP-TPC-ATWLPPR] |  | 9.16 J/cm^2 and 9.2 J/cm^2 | 2.80 J/cm^2 and 2.8 J/cm^2 | 3.3 | 12.9±4 | no decrease in cell index values | greatly displaced | ~ 1.7 TPC molecules per nanoparticle | -0.0072 .min^-1 | 1.604 |
